Results: ChEMBL document CHEMBL4414663, “Pyrazole-4-Carboxamide (YW2065): A Therapeutic Candidate for Colorectal Cancer via Dual Activities of Wnt/β-Catenin Signaling Inhibition and AMP-Activated Protein Kinase (AMPK) Activation” (J Med Chem, 2019)
Activity calls are given as the source filed them. The rule behind the calls is not given here.

Tests used:
Homo sapiens [1] = species on record: Homo sapiens; test: Inhibition of Wnt/beta-Catenin signaling (unknown origin) expressed in recombinant human Wnt-3a-induced Wnt-HEK293 cells assessed as increase in beta-catenin degradation at 1 uM by Western blot analysis; assay type: cell-based
HEK293 = test: Induction of Axin-1 protein expression in recombinant human Wnt-3a-induced Wnt-HEK293 cells at 1 uM by Western blot analysis; assay type: functional, cell-based
[2] = Inhibition of Wnt/beta-Catenin signaling in human SW480 cells incubated for 24 hrs by TCF/LEF dual-luciferase reporter assay; assay type: cell-based; details: SW480, 24 h
Summary of the method: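 SW480 or SW620 cells seeded at 200,000/well and transiently transfected 24 h later with TOPflash firefly luciferase plus pRLTK-Renilla using lipofectamine 2000. After 16 h the medium was replaced with compound at a range of concentrations, three replicates each. Dual firefly/Renilla luciferase read 24 h later.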

SW-620 [3] = test: Induction of Axin-1 protein expression in human SW620 cells by Western blot analysis; assay type: functional, cell-based
Summary of the method: (§1)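 SW620 cells in RPMI 1640 with 10% FBS, treated over a concentration range. Lysed in RIPA with protease inhibitors, 20 µL of 2 mg/mL protein run on 7.5% SDS-PAGE, transferred to nitrocellulose, blocked in 5% BSA. Rabbit primaries (Axin-1, ACC, pACC, AMPK, pAMPK at 1:1,000; β-actin 1:2,000) overnight at 4 °C, HRP secondary 1:8000 for 2 h, ECL.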

Homo sapiens [4] = species on record: Homo sapiens; test: Inhibition of Wnt/beta-Catenin signaling in human SW620 cells assessed as reduction in cyclinD1 mRNA expression at 10 uM incubated for 24 hrs by real-time PCR analysis; assay type: cell-based
Summary of the method: (§2)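 SW620 cells (RPMI 1640, 10% FBS) in 6-well plates, incubated 24 h, then treated with compound at several concentrations, three replicates each, for 24 h. Total RNA isolated with Trizol/phenol-chloroform; 2 µg reverse transcribed; Wnt target gene mRNA quantified by PCR.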

Homo sapiens [5] = species on record: Homo sapiens; test: Inhibition of Wnt/beta-Catenin signaling in human SW620 cells assessed as reduction in MMP7 mRNA expression at 10 uM incubated for 24 hrs by real-time PCR analysis; assay type: cell-based; summary of the method: as §2
[6] = target: AMP-activated protein kinase, AMPK (Homo sapiens) (UniProt P54646+O43741+P54619+Q9UGJ0+Q9Y478+Q13131+Q9UGI9); test: Activation of AMPK in human SW620 cells assessed as increase in AMPK phosphorylation incubated for 24 hrs by Western blot analysis; assay type: cell-based; summary of the method: as §1
SW-620 [7] = test: Inhibition of colony formation in human SW620 cells incubated for 14 days by crystal violet staining based assay; assay type: functional, cell-based
Summary of the method: (§3)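 SW480, SW620 or HT29 cells seeded at 300/well in 3 mL medium in 6-well plates with a concentration series of compound. After 14 days, fixed in 4% formaldehyde and stained with 0.5% crystal violet in 25% aqueous MeOH; colonies photographed.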

SW480 = test: Inhibition of colony formation in human SW480 cells incubated for 14 days by crystal violet staining based assay; assay type: functional, cell-based; summary of the method: as §3
SW-620 [8] = test: Growth inhibition of human SW620 cells transfected with lentivrus-encoding shRNA against Axin-1 incubated for 72 hrs by Cell-titer-fluor reagent based assay; assay type: functional; details: SW-620, 72 h
Summary of the method: (§4)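 SW620 cells, parental, overexpressing β-catenin S33Y, or with Axin-1 knocked down by lentiviral shRNA. Treated with compound or vehicle for 72 h.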

SW-620 [9] = test: Growth inhibition of human SW620 cells incubated for 72 hrs by Cell-titer-fluor reagent based assay; assay type: functional; details: SW-620, 72 h; summary of the method: as §4
SW-620 [10] = test: Induction of apoptosis in human SW620 cells assessed as viable cells level at 1 uM incubated for 48 hrs by AAD-7 and FITC-annexin-V staining based flow cytometry (reference value: 73.8%); assay type: functional
SW-620 [11] = test: Induction of apoptosis in human SW620 cells assessed as early apoptotic cells level at 3 uM incubated for 48 hrs by AAD-7 and FITC-annexin-V staining based flow cytometry (reference value: 18.6%); assay type: functional
SW-620 [12] = test: Induction of apoptosis in human SW620 cells assessed as viable cells level at 10 uM incubated for 48 hrs by AAD-7 and FITC-annexin-V staining based flow cytometry (reference value: 73.8%); assay type: functional
SW-620 [13] = test: Induction of apoptosis in human SW620 cells assessed as early apoptotic cells level at 10 uM incubated for 48 hrs by AAD-7 and FITC-annexin-V staining based flow cytometry (reference value: 18.6%); assay type: functional
[14] = target: Ribosomal protein S6 kinase alpha-3 (Homo sapiens) (UniProt P51812); test: Inhibition of RPS6KA3 (unknown origin) at 1000 nM relative to control
Summary of the method: (§5)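 Single-concentration screen at 1000 nM against a 273-kinase panel, reported as percent inhibition.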

[15] = target: MAP kinase-activated protein kinase 3 (Homo sapiens) (UniProt Q16644); test: Inhibition of MAPKAPK3 (unknown origin) at 1000 nM relative to control; summary of the method: as §5
[16] = target: Serine/threonine-protein kinase PAK 3 (Homo sapiens) (UniProt O75914); test: Inhibition of PAK3 (unknown origin) at 1000 nM relative to control; summary of the method: as §5
[17] = Half life in C57BL/6J mouse at 5 mg/kg, po by UPLC-MS analysis; assay type: ADME, organism-based; details: in vivo
Summary of the method: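 Male C57BL/6J mice, 2-3 months, 23-26 g. Single 5 mg/kg dose in 5% Kolliphor in saline, given iv (n=3) or by oral gavage (n=5). Tail-vein blood taken at 0.25, 0.5, 1, 4, 8 and 12 h and spun to plasma. Plasma analysed by LC-MS/MS on a triple quadrupole with a C18 column. Parameters from non-compartmental analysis.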

SW-620 [18] = test: Antitumor activity against human SW620 cells xenografted in nude mouse assessed as reduction in tumor weight at 10 mg/kg, ip QD for 32 consecutive days; assay type: functional, organism-based
Summary of the method: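 Six-week-old nude mice injected subcutaneously with 2×10^6 SW620 cells. Randomised at mean tumor volume 100–200 mm³ (n=6/group). Given 10 or 50 mg/kg ip daily for 32 consecutive days; vehicle 10% DMSO, 10% Kolliphor, 80% saline. Tumor volume measured every other day. Tumors weighed after euthanasia at day 32. t test against vehicle.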

[19] = Toxicity in C57BL/6 mouse assessed as effect on AST level at 100 mg/kg/day, ip for 21 days; assay type: organism-based; details: in vivo, 504 h
[20] = Toxicity in C57BL/6 mouse assessed as effect on glucose level at 100 mg/kg/day, ip for 21 days; assay type: organism-based; details: in vivo, 504 h
Mus musculus = test: Activation of AMPK in nude mouse xenografted with human SW620 cells assessed as increase in ACC phosphorylation at 50 mg/kg, ip QD for 32 consecutive days by Western blot analysis; assay type: functional, organism-based
Summary of the method: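 Nude mice carried subcutaneous SW620 xenografts (2×10^6 cells, right flank). Dosing began once mean tumor volume reached 100–200 mm³: 50 mg/kg ip once daily for 32 days, vehicle 10% DMSO/10% Kolliphor/80% saline. Tumors taken at day 32 and lysed in RIPA with protease inhibitors. Western blot with 20 µL of 2 mg/mL lysate on 7.5% SDS-PAGE, probed for pAMPK/AMPK or pACC/ACC, ECL detection.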

Chain of Serine/threonine-protein kinase PAK 3 (Homo sapiens) (O75914 whole entry, looked up): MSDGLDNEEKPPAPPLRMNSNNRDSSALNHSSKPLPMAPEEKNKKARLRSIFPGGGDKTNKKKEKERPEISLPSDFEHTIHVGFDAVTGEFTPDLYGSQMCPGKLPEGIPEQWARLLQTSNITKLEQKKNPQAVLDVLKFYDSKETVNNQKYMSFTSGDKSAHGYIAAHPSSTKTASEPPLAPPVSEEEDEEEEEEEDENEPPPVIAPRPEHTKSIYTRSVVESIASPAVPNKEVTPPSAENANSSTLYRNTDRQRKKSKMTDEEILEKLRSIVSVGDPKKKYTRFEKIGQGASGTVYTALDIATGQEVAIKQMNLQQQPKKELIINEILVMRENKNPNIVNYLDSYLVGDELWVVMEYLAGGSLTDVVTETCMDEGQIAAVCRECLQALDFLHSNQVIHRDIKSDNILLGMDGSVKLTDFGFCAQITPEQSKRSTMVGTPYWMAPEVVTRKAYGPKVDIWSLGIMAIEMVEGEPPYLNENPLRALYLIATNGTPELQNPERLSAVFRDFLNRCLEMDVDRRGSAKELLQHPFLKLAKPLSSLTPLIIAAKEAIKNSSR
Chain of MAP kinase-activated protein kinase 3 (Homo sapiens) (Q16644 whole entry, looked up): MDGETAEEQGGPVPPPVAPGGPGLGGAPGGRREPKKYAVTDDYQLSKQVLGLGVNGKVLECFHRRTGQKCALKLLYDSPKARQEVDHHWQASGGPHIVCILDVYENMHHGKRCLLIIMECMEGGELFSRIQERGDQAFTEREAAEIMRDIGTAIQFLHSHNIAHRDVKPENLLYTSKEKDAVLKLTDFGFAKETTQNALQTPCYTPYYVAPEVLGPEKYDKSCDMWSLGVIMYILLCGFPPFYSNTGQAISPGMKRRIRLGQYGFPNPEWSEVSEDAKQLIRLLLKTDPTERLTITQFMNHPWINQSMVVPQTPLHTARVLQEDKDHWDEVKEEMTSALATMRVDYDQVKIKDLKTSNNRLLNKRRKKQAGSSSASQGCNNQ
Chain of Ribosomal protein S6 kinase alpha-3 (Homo sapiens) (P51812 whole entry): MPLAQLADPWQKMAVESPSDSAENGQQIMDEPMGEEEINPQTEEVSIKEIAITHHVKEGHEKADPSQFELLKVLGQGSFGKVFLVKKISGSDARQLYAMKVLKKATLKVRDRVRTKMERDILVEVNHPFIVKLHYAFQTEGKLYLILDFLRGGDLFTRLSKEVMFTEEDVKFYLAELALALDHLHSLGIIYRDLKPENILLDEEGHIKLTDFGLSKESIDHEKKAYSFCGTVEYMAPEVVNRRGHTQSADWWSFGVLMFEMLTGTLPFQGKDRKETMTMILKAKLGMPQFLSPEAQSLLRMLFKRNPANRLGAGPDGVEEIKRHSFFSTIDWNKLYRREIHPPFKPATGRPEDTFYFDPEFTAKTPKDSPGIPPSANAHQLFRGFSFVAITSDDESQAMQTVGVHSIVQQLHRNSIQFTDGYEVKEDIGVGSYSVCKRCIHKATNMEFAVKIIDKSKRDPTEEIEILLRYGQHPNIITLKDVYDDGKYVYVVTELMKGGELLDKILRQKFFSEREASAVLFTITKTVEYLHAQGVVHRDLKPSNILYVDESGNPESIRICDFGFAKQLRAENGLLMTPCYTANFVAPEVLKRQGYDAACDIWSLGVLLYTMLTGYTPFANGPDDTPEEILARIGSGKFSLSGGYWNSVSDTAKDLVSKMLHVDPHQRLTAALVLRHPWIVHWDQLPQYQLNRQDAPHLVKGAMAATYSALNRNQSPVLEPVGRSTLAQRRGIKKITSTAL

IC50 [2]: 0.00115 µM
Activity [6]: Dose-dependent effect
IC50 (SW-620 [8]): 0.0854 µM
IC50 (SW-620 [9]): 0.0116 µM
inhibition [14]: 39%
inhibition [15]: Active
inhibition [16]: Active
half-life [17]: 2.9 h
Structure (SMILES): Cc1c(C(=O)Nc2ccc3ccccc3n2)cnn1-c1ccccc1Br
inhibition (Homo sapiens [1]): Active
Activity (HEK293): Active
Activity (SW-620 [3]): Dose-dependent effect
inhibition (Homo sapiens [4]): Active
inhibition (Homo sapiens [5]): Active
inhibition (SW-620 [7]): Dose-dependent effect
inhibition (SW480): Dose-dependent effect
Activity (SW-620 [10]): 67.1%
Activity (SW-620 [11]): 35.7%
Activity (SW-620 [12]): 22.1%
Activity (SW-620 [13]): 57.9%
Activity (SW-620 [18]): Active
Activity [19]: Non-Toxic
Activity [20]: Non-Toxic
Activity (Mus musculus): Active
